Source: PubChem BioAssay (several laboratories)
proCasp3 act: activators of human procaspase-3; recombinant procaspase-3 D3A, Ac-DEVD-pNA absorbance 405 nm; activation, % at 8.5 µM; actives 0.11% (n = 330,000);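 active means activation above the mean of all tested compounds plus 3 SD, cut at about 21% in these data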
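Assay system: Procaspase-3 D3A mutant, all three cleavage aspartates alanine. Buffer or medium: Zinc-free HEPES saline buffer with Triton X-100. Times: 1 h compound preincubation, 2 h substrate hydrolysis at 25 °C. Measured by: 405 nm absorbance of p-nitroaniline, reads at 0 and 120 min. Read-out basis: percent activation relative to control range. Replicates: singlicate.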
HGIII-sPLA2 inh: Inhibits HGIII-sPLA2 liposome hydrolysis, primary screen; Q9NZ20; QFRET BODIPY PC-A2 liposome hydrolysis, fluorescence; inhibition, % at 12.2 µM; actives 0.56% (n = 370,000);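 active means inhibition above mean plus 3 SD of compounds lying within the high and low control bounds, cut at about 19% in these data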
Arr AP2 block: inhibitors of human beta-arrestin and AP2 interaction. FITC-arrestin peptide / GST-AP2 beads, flow cytometry; AP2 beta2 appendage carries R879A mutation. inhibition, % at 10 µM. actives 0.31% (n = 340,000). AID 504490;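 active means inhibition above a set limit, near 3 SD of compounds lacking own fluorescence, cut at about 54% in these data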
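Material – AP2 appendage R879A on GSH beads · Buffer or medium – PBS with 0.05% Tween 20 and 0.1% BSA · Probe or stimulus – fluorescein-tagged arrestin peptide at 50 nM final · Incubation – compound with beads 12 min RT, then probe 1 h RT · Detection – high-throughput flow cytometry of beads, ex 488, em 535 nm · Evaluation – percent response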
PLCb3 inh: inhibitors of human phospholipase C beta3 | Purified PLC-beta3, fluorogenic substrate, fluorescence | inhibition, % at 12.2 µM | actives 0.18% (n = 370,000) | AID 720704 | Q01970; in the data active means inhibition above about 11%
PLC-gamma1 inh: PLC-gamma1 (human) inhibition, primary screen; actives 0.84% (n = 370,000); inhibition, % at 12.2 µM; P19174; purified PLC-gamma1, fluorogenic substrate, fluorescence; in the data active means inhibition above about 9.5%
Target sequence (P19174 whole entry, looked up): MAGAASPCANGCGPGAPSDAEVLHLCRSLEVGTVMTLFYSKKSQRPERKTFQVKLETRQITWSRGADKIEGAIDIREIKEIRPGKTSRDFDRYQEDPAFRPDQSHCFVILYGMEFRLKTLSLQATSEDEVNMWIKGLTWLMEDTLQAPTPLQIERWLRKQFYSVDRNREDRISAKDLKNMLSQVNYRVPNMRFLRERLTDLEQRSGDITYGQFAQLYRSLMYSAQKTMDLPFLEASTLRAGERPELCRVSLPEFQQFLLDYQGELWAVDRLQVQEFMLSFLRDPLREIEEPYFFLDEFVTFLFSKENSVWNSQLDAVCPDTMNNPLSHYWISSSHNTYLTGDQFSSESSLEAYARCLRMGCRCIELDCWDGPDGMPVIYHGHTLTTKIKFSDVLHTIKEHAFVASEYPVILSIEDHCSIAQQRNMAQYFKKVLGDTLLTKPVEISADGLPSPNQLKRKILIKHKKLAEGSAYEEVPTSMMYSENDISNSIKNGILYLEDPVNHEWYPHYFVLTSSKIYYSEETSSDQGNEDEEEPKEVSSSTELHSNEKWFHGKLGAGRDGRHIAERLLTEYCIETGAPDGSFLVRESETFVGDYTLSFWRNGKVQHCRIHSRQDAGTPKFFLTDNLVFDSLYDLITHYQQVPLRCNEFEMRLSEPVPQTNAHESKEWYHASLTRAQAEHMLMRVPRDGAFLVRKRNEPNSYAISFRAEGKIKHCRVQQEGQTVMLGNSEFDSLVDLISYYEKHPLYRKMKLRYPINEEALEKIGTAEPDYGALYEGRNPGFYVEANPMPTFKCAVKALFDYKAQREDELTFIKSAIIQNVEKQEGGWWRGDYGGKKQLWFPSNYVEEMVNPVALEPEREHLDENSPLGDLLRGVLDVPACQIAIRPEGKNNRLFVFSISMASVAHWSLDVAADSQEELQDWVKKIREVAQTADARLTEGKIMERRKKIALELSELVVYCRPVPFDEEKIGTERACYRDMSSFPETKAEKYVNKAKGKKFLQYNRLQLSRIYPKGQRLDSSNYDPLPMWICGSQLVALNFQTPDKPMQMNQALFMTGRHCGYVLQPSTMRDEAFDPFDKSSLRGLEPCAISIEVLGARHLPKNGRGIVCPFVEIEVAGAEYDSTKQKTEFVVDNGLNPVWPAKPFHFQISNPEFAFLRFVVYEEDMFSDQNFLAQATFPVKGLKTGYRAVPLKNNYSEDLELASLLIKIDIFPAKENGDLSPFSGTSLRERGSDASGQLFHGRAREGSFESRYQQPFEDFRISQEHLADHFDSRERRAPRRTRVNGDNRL
proCasp7 act: counter-screen for procaspase-3 activators: activators of human procaspase-7 | recombinant procaspase-7, Ac-DEVD-pNA absorbance 405 nm; D23A/D198A/D206A triple mutant, cannot self-cleave; scale: DMSO 0, 5 µM enzyme 100 | actives 0.093% (n = 330,000) | P55210 | activation, % at 8.5 µM;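 active means percent activation above the screen-wide mean plus 3 SD, cut at about 25% in these data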
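Assay system: Uncleavable procaspase-7 mutant enzyme; Input: 2 µM procaspase-7 mutant as dispensed; Also added: DEVD-pNA substrate; Medium: Zinc-free HEPES pH 7.4 with 300 mM NaCl, 0.01% Triton X-100; Timing: 1 h compound preincubation, 2 h substrate cleavage, 25 °C; Measured by: Epi-absorbance of released pNA at 405 nm, two timepoints.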
sPLA2 confirm: human GIII-sPLA2 inhibition, confirmation | shares compounds with HGIII-sPLA2 inh | recombinant hGIII-sPLA2, BODIPY PC-A2 QFRET fluorescence | inhibition, % at 12.2 µM | actives 34% (n = 2,000) | AID 743280;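 active means mean inhibition across triplicates above the hit cutoff set in the earlier primary screen, cut at about 19% in these data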
535nm interf: optically interferes with 535nm fluorescence in sPLA2 counter-screen; shares compounds with HGIII-sPLA2 inh; BODIPY FL product fluorescence interference, QFRET; inhibition, % at 12.2 µM; actives 8.5% (n = 2,000);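 active means average inhibition above the solvent-only control mean plus 3 SD, cut at about 6% in these data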
BODIPY interf DR: 535nm optical interference dose response, HGIII-sPLA2 counter-screen. 240 tested, under 10 active. IC50, µM. shares compounds with HGIII-sPLA2 inh. BODIPY FL product fluorescence interference, cell-free;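 active means IC50 at or below 10 µM; inactive means IC50 above 10 µM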
A number is an active result; n = inactive; x = no result shown. This is a sample that favours compounds with a hit; in the whole collection about 1.9% have one here.

SMILES	proCasp3 act	HGIII-sPLA2 inh	Arr AP2 block	PLCb3 inh	PLC-gamma1 inh	proCasp7 act	sPLA2 confirm	535nm interf	others
CC(=O)NC(Cc1ccccc1)C(=O)O (stereo not given)	n	n	n	n	n	n	x	x
Cc1ccc(Cn2c(=O)n(Cc3ccc(C(=O)NCC4COC4)cc3)c(=O)c3ccccc32)cc1	x	n	x	n	n	x	x	x
Cc1cccc(CCNC(=O)Cn2nc(-c3ccccc3)ccc2=O)c1	x	n	x	n	n	x	x	x
COC(=O)c1ccc(C2/C(=C(/O)c3ccc(OC)cc3)C(=O)C(=O)N2CC2CCCO2)cc1 (stereo not given)	n	n	n	n	n	n	x	x
Fc1ccccc1-c1nc(N2CCCCC2)c2ccccc2n1	n	21	n	n	n	n	n	n
O=C(OCc1ccccc1)C1=NNC2C(=O)N(c3ccccc3)C(=O)C12 (stereo not given)	n	23	n	n	n	n	n	n
COc1ccccc1NC(=S)N1CCC(c2nc3cc(C)c(C)cc3[nH]2)CC1	n	21	n	n	n	n	n	n
S=c1[nH]cc(Cc2ccccc2)s1	n	38	n	n	n	n	27	n
Cc1cccc(/C=N\NC(=O)c2ccc(Cl)cc2)c1O	n	37	n	n	n	n	22	n
COc1ccc2c(c1)OC[C@H]1[C@H]2N2C(=O)c3cc(OC)ccc3NC(=O)[C@@]2(C)[C@H]1c1ccccc1	n	37	n	n	n	n	27	n
COc1cc(C(=O)N(C)C2CCCCC2)cc(OC)c1OC	x	n	x	n	n	x	x	x
Cc1scc(C(=O)N/N=C/c2ccsc2)c1C	n	n	n	n	n	n	x	x
CCN(CC)CC(=O)Nc1cc(N(C)C)nc2ccccc12	n	20	n	n	n	n	n	n
Cc1cc(C)n(CC(O)COc2ccccc2[N+](=O)[O-])n1 (stereo not given)	n	22	n	n	n	n	n	n
O=C(Nc1ccc(C(F)(F)F)cc1)C1(c2ccccc2)CC1	n	25	n	n	n	n	n	n
COCC(=O)N(C)[C@H]1C[C@H]2c3[nH]c4c(-c5ccccc5)cccc4c3CCN2C(=O)[C@H]1[C@H](C)O	x	n	x	n	n	x	x	x
CCCNC(=S)N1CCC(C(=O)c2ccc(OC)cc2)CC1	n	21	n	n	n	n	n	n
O=C(Nc1c(-c2ccc(F)cc2)nc2ncccn12)c1ccccc1	x	n	x	n	n	x	x	x
CN1CCc2ccccc2CC1=O	n	20	n	n	n	n	n	n
Cc1ccc([N+](=O)[O-])c(-c2n[nH]c(=S)n2-c2cccc(Cl)c2)c1	n	31	n	n	n	n	22	6.6
O=C(NC1CCCC1)C(c1cc2c(cc1[N+](=O)[O-])OCO2)N1CCCC1 (stereo not given)	n	n	n	n	n	n	x	x
CCc1ccc(S(=O)(=O)NCc2csc(C)n2)s1	n	22	n	n	n	n	n	n
CCOC(=O)[C@@H]1CSCCS(=O)(=O)N1Cc1ccc(C(F)(F)F)cc1	x	n	x	n	n	x	x	x
COc1cc(-c2n[nH]c(=S)n2-c2ccccc2C(F)(F)F)cc(OC)c1OC	n	n	n	n	n	n	x	x
COc1ccc(NCC(=O)Nc2ccc(Br)cc2F)c(OC)c1	n	22	n	n	n	n	23	n
SMILES	proCasp3 act	HGIII-sPLA2 inh	Arr AP2 block	PLCb3 inh	PLC-gamma1 inh	proCasp7 act	sPLA2 confirm	535nm interf	others
Cc1sc2nc(CSCC(=O)Nc3ccc(C(F)(F)F)cc3)[nH]c(=O)c2c1C	n	n	n	n	n	n	x	x
O=C(OC12CCCN(C1)/C(=C/c1ccccc1)C2)c1ccc(F)cc1 (stereo not given)	x	n	x	n	n	x	x	x
COC(=O)C1=C(C)N(Cc2cccc(C(F)(F)F)c2)C(=NCc2cc(OC)c(OC)c(OC)c2)NC1c1ccc(F)cc1 (stereo not given)	x	n	x	n	n	x	x	x
Cc1ccc(-n2c(Cc3cccs3)nnc2SCc2ccc([N+](=O)[O-])cc2)cc1	x	n	x	n	n	x	x	x
COc1cc(-c2n[nH]c(=S)n2-c2cccc(C(F)(F)F)c2)cc(OC)c1OC	n	26	n	n	n	n	25	n
CCOC(=O)C1(Cc2ccccc2)CCN(Cc2cccc(C#N)c2)CC1	x	n	x	n	n	x	x	x
Cc1ccc(NC(=O)OC2CC3CC2[C@H]2CCCCN2C3)cc1C (stereo not given in full)	x	n	x	n	n	x	x	x
Nc1nc2n[nH]nc2c(=O)[nH]1	n	n	n	n	n	n	x	x
O=C(Nc1ccccc1)Nc1ccc(Nc2ccccc2)cc1	n	25	n	n	n	n	n	n
CNC(=S)NN=C(C)c1ccc(OC)cc1O	x	27	n	n	n	x	31	n	BODIPY interf DR=n
COC(=O)[C@]12CCCCC=C1N(Cc1ccc(OC)cc1)C(=O)[C@@H]2CC(=O)NCCC(C)C	x	n	x	n	n	x	x	x
COC(=O)[C@]12C[C@H](CC(=O)NCCCN3CCCC3=O)C(=O)N(Cc3ccc(Cl)cc3Cl)C1=C[C@H](C1CCCC1)O[C@@H]2C	x	n	x	n	n	x	x	x
COc1ccc(-c2nn(-c3ccccc3)cc2C(=O)Nc2cccc(S(=O)(=O)NC3=NCCC3)c2)cc1	n	n	n	n	n	n	x	x
C[N+]1(CC2COC3(CCCCC3)O2)CCCC1 (stereo not given)	n	24	n	n	n	n	n	n
OC(CC1CC12c1ccccc1-c1ncccc12)(c1ccccc1)c1ccccc1 (stereo not given)	n	n	n	n	n	n	x	x
COc1ccc(S[C@]2(C(=O)N(C)C)CC(=O)N(C(=O)C3CC3)[C@@H]2c2ccc(OC)cc2)cc1	x	n	x	n	n	x	x	x
CCc1cc2c(=O)[nH]c(COC)nc2s1	n	19	n	n	n	n	n	n
CCc1ccc(Nc2nc(N)nc(CSc3nc4ccccc4s3)n2)cc1	n	24	n	n	n	n	n	n
Cc1cccc(/C=N/NC(=O)c2ccc3c(c2)OCCO3)c1O	n	30	n	n	n	n	19	n
COc1cc(/C=N/NC(=O)c2ccc3c(c2)OCCO3)cc(Br)c1O	n	20	n	n	n	n	n	n
COC(=O)c1cnc(Nc2nc(C(N)Cc3ccc(Cl)cc3)cs2)nc1C(F)(F)F (stereo not given)	x	27	x	n	n	x	n	n
